The source made the active and inactive calls. The rule behind the calls is not given here.

Data set [1] concerns Leishmania infantum. Kind of data set: Antileishmanial activity against axenic amastigote form of Leishmania infantum MCAN/ES/2001/UCM-10 after 72 hrs by haemocytometric analysis. Format: functional, organism-based. The note with it: Leishmania infantum, MCAN/ES/2001/UCM-10, 72 h. The method, boiled down: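 Axenic amastigotes made by culturing promastigotes 3 days at 37 °C in M199 with 10% heat-inactivated FCS plus organic acids, amino acids, sucrose, bicarbonate, MES, haemin and gentamicin, pH 5.4. Compound effect counted in a Neubauer haemocytometer chamber. IC50 by linear regression of Kc values at 1, 10, 25, 50 and 100.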

Data set [2] relates to Leishmania braziliensis. The data set is described as follows: Antileishmanial activity against promastigote form of Leishmania braziliensis MHOM/BR/1975/M2904 after 72 hrs by haemocytometric analysis. Format: functional. As to conditions: MHOM/BR/75/M2904, 72 h. The method, boiled down: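 Promastigotes grown at 28 °C in MTL medium with 10% inactivated FCS. Compounds in DMSO (0.1%), diluted in culture medium to 100, 50, 25, 10 and 1. Cells counted at 72 h in a Neubauer haemocytometric chamber. IC50 (50% inhibition) by linear regression of Kc values.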

Data set [3] is described as follows: Selectivity index, ratio of IC50 for mouse J774.2 cells to IC50 for promastigote form of Leishmania infantum MCAN/ES/2001/UCM-10. Format: toxicity. As to conditions: J774.2 cells, read-out: Ratio IC50. The essentials:
(§1)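 J774.2 toxicity: 72 h at the same concentrations, viability by flow cytometry with propidium iodide/fluorescein diacetate; IC50 by linear regression. SI = macrophage IC50/parasite IC50; ratio is compound SI over Glucantime SI.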

A short description of data set [4]: Ratio of compound selectivity index to glucantime selectivity index for promastigote form of Leishmania infantum MCAN/ES/2001/UCM-10 over mouse J774.2 cells. The method, boiled down:
as §1

A short description of data set [5]: Ratio of compound selectivity index to glucantime selectivity index for promastigote form of Leishmania braziliensis MHOM/BR/1975/M2904 over mouse J774.2 cells.
Data set [6] deals with Leishmania braziliensis. The data set is described as follows: Antileishmanial activity against promastigote form of Leishmania braziliensis MHOM/BR/1975/M2904 assessed as change in lactate metabolite production at IC25 concentration after 96 hrs by H1-NMR analysis. Format: functional, MHOM/BR/75/M2904. The essentials: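 Promastigote cultures, initial 5 × 10^5 cells/mL, given the IC25 of compound; controls left untreated. Incubated 96 h at 28 °C, then centrifuged at 400g for 10 min. Excreted metabolites in the medium identified by 1H NMR spectra and compared with untreated control.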

Data set [7] deals with Leishmania infantum. Kind of data set: Antileishmanial activity against promastigote form of Leishmania infantum MCAN/ES/2001/UCM-10 infected in J774.2 cells assessed as inhibition of number of amastigotes per host cell at IC25 concentration incubated for 12 hrs followed by compound washout measured after 48 hrs by microscopic analysis. Format: functional. The method, boiled down: (§2)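 J774.2 cells seeded at 1 × 10^4 cells/well on coverslips and cultured 2 days. Infected with promastigotes at 10:1 with drug at IC25 added immediately, for 12 h at 37 °C in 5% CO2. Parasites and drug washed out, then grown 10 days with washing and fresh medium every 48 h. On methanol-fixed, Giemsa-stained slides, % infected cells and amastigotes per infected cell scored from more than 200 host cells. Three determinations.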

Data set [8] is described as follows: Inhibition of promastigote form Leishmania infantum MCAN/ES/2001/UCM-10 Fe-SOD by NBT reduction assay. The method, boiled down: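 Promastigotes sonicated in STE buffer (pH 7.8). The 35–85% ammonium sulphate fraction was desalted into 20 mM potassium phosphate/1 mM EDTA, pH 7.8, and protein was measured by Bradford. Fe-SOD activity was read spectrophotometrically as inhibition of NBT reduction by superoxide (Beyer–Fridovich); one unit gives 50% inhibition of the rate. Compounds tested at […]; IC50 by linear regression; three determinations, Newman–Keuls test.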

Data set [9] in a line: Selectivity index, ratio of IC50 for mouse J774.2 cells to IC50 for axenic amastigote form of Leishmania infantum MCAN/ES/2001/UCM-10. As to conditions: J774.2 cells, read-out: Ratio IC50. Format: toxicity. The essentials:
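Axenic amastigotes obtained by 3-day promastigote transformation in supplemented M199 + 10% heat-inactivated FCS, pH 5.4, 37 °C. […] Host toxicity: J774.2, 72 h, PI/FDA flow cytometry. SI = macrophage IC50/axenic amastigote IC50; ratio is compound SI over Glucantime SI.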

Data set [10] is described as follows: Inhibition of Escherichia coli Mn-SOD by […] reduction assay. The method, boiled down: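 Commercial Mn-SOD from Escherichia coli assayed by spectrophotometric NBT-reduction method, in which superoxide reduces NBT.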
Data set [11] in a line: Selectivity index, ratio of IC50 for mouse J774.2 cells to IC50 for amastigote form of Leishmania braziliensis MHOM/BR/1975/M2904 infected in J774.2 cells. Format: toxicity, cell-based. As to conditions: J774.2 cells, read-out: Ratio IC50. The essentials: (§3)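 J774.2 macrophages in MEM + 2 mM glutamine + 20% inactivated FCS were infected with stationary-phase promastigotes (10:1) for 24 h at 37 °C, 5% CO2. After washing, compounds were added at […] for 72 h. Amastigote reduction was scored in methanol-fixed, Giemsa-stained preparations; IC50 by regression; triplicates. SI = J774.2 IC50 (72 h flow cytometry)/amastigote IC50; ratio is versus Glucantime SI.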

The test system of data set [12] is J774.2. Kind of data set: Cytotoxicity against mouse J774.2 cells after 72 hrs by PI-staining based flow cytometric analysis. Format: cell-based. The note with it: J774.2, 72 h. The method, boiled down: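 J774.2 macrophages (ECACC 91051511, female BALB/c mouse tumour) treated 72 h with 100, 50, 25, 10 and 1 of compound. Propidium iodide then fluorescein diacetate each added for 10 min at 28 °C in the dark. Cells pelleted at 400g, washed in PBS and analysed by flow cytometry. Viability % vs control; IC50 by linear regression of Kc values.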
In general terms: A flow cytometer gives signals particle by particle.

The nature of data set [13]: Inhibition of promastigote form Leishmania braziliensis MHOM/BR/1975/M2904 Fe-SOD by NBT reduction assay. Further details: species or system Leishmania braziliensis MHOM/BR/75/M2904. The essentials:
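Promastigotes sonicated in sucrose/Tris-HCl/EDTA buffer, pH 7.8, and centrifuged. Protein precipitating at 35–85% ammonium sulphate desalted into 20 mM potassium phosphate with 1 mM EDTA, pH 7.8. Protein measured by Bradford. Fe-SOD activity read spectrophotometrically as inhibition of NBT reduction by superoxide, with compounds at 0.1–50. IC50 by linear regression of Kc values; three determinations; Newman-Keuls test vs control homogenate.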

Data set [14] in a line: Ratio of compound selectivity index to glucantime selectivity index for amastigote form of Leishmania infantum MCAN/ES/2001/UCM-10 infected in J774.2 cells over mouse J774.2 cells. The essentials:
as §3

Data set [15] concerns Leishmania braziliensis. The data set is described as follows: Antileishmanial activity against promastigote form of Leishmania braziliensis MHOM/BR/1975/M2904 assessed as cytoplasmic alterations at IC25 concentration after 96 hrs by MET microscopic analysis. Format: functional. The note with it: MHOM/BR/75/M2904. The method, boiled down:
(§4)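 Promastigotes at 5 × 10^5 cells/mL in MTL medium with compound at IC25 for 96 h. Ultrastructure examined by transmission electron microscopy against untreated control parasites.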

Data set [16] deals with Leishmania infantum. The data set is described as follows: Antileishmanial activity against promastigote form of Leishmania infantum MCAN/ES/2001/UCM-10 assessed as increase in glycosomes at IC25 concentration after 96 hrs by […] electron microscopic analysis relative to control. Format: functional, organism-based. The method, boiled down:
as §4

Data set [17] deals with Leishmania braziliensis. Kind of data set: Antileishmanial activity against promastigote form of […] MHOM/BR/1975/M2904 infected in J774.2 cells assessed as inhibition of number of amastigotes per host cell at IC25 concentration incubated for 12 hrs followed by compound washout measured after 48 hrs by microscopic analysis. Format: functional, MHOM/BR/75/M2904. The essentials:
as §2

What is called IC50 is the concentration needed to halve the response being measured. A lower IC50 goes with higher potency. For `Cl.c1cncc(CNCCN2CCNCc3cccc(n3)CNCC2)c1`, the concentration for half-maximal inhibition (IC50) in [1] was found to be 15.9 µM; in data set [2], 23 µM; in data set [8], 5.7 µM; in data set [10] it was 641 µM; in [12], 468 µM; in [13], 9 µM. Besides, the selectivity ratio turned out to be 24.9 in data set [3], 29.4 in data set [9] and 45.4 in [11]. Also, the Ratio in [4] was found to be 31; in data set [5] it was 34; in data set [14] it was 149. In addition, the Activity in data set [6] is 19%. For the same molecule, the “inhibition (INH)” value worked out at 77% in data set [7] and 80% in data set [17]. The outcome in data set [15] and in data set [16] was Active.

Regarding `Br.NCCN1CCNCc2cccc(n2)CNCC1`, the half-inhibitory concentration (IC50) was determined as 29.2 µM in data set [1]; 11.8 µM in data set [2]; 6.5 µM in [8]; 381 µM in data set [10]; 232 µM in data set [12]; 15.1 µM in data set [13]. In addition, the selectivity ratio in data set [3] worked out at 12.2; in data set [9], 8; in data set [11], 23.2. Also, the Ratio in [4] turned out to be 15; in data set [5], 30; in data set [14], 18. Besides, in [6], the Activity was 6%. In addition, the result in data set [15] was Active. For the same molecule, the “inhibition (INH)” value in data set [17] worked out at 55%.

For `Cl.c1cc2nc(c1)CNCCN(CCNCc1cccc3ccccc13)CCNC2`, the IC50 came to 28.1 µM in data set [1]; 12.3 µM in [2]; 17.6 µM in [8]; 408 µM in data set [10]; 365 µM in [12]; 16.6 µM in [13]. The selectivity ratio in data set [3] stood at 18.8; in data set [9], 13; in data set [11], 22. For the same molecule, the Ratio is 23 in data set [4], 49 in data set [5] and 42 in data set [14]. For the same molecule, the Activity in [6] is 0%. Also, the “inhibition (INH)” value in data set [7] turned out to be 71%; in data set [17], 59%. For the same molecule, the outcome in data set [15] and in data set [16] was Active.

Take `Cl.c1ccc(CNCCN2CCNCc3cccc(n3)CNCC2)nc1`: the IC50 in [1] came out at 25.4 µM; in [2], 11.3 µM; in [8] it was 16.1 µM; in [10] it was 178 µM; in [12] it was 254 µM; in data set [13], 1.3 µM. For the same molecule, the selectivity ratio in [3] stood at 16.4; in data set [9], 10; in [11] it was 24.4. Besides, the Ratio came to 20 in data set [4], 37 in data set [5] and 26 in data set [14]. Further, in data set [6], the Activity came out at 0%. The “inhibition (INH)” value in data set [7] and in data set [17] was 67% throughout. Besides, the outcome in [15] and in [16] was Active.

Source of the values: ChEMBL document CHEMBL2331406, “In vitro activity of scorpiand-like azamacrocycle derivatives in promastigotes and intracellular amastigotes of Leishmania infantum and Leishmania braziliensis” (Eur J Med Chem, 2013).
